# The source made the active and inactive calls. The rule behind the calls is not given here.
# Columns and labels:
# [1] = Antioxidant activity assessed as DPPH free radical scavenging activity at 100 ug/ml incubated for 30 mins by ELISA method; assay type: physicochemical; conditions: 0.5 h
# Summary of the method: (§1)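 Sample (120 μL, 10−100 μg/mL) mixed with 30 μL of 0.75 mM DPPH in methanol, shaken in the dark at room temperature for 30 min, absorbance read at 517 nm on a plate reader. Methanol negative control, α-tocopherol (10−40 μg/mL) positive control. ED50 taken as concentration scavenging 50% of DPPH radicals.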
# RAW264.7 [2] = assay: Anti-inflammatory activity in mouse RAW264.7 cells assessed as inhibition of LPS-induced nitric oxide production at 20 ug/ml incubated for 24 hrs by Griess reagent based assay; assay type: functional, cell-based
# Summary of the method: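 RAW 264.7 macrophages grown in DMEM with 5% heat-inactivated fetal calf serum at 37 °C, 5% CO2. Cells seeded at 2 × 10^5/well, treated with compound (DMSO stock diluted in PBS) together with LPS 1000 ng/mL for 24 h. Medium nitrite read with Griess reagent at 550 nm against NaNO2 standard curve; LPS-only NO set as 100%; triplicate; quercetin positive control.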
# [3] = Antioxidant activity assessed as DPPH free radical scavenging activity incubated for 30 mins by ELISA method; assay type: physicochemical; conditions: 0.5 h; read-out: ED50 (the source's name); summary of the method: as §1
# RAW264.7 [4] = assay: Anti-inflammatory activity in mouse RAW264.7 cells assessed as inhibition of LPS-induced nitric oxide production incubated for 24 hrs by Griess reagent based assay; assay type: functional, cell-based; conditions: RAW264.7, 24 h
# Summary of the method: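 RAW 264.7 macrophages grown in DMEM with 5% heat-inactivated FCS at 37 °C, 5% CO2; plated at 2 × 10^5 cells/well and stimulated with LPS (1000 ng/mL) concurrently with test agents (DMSO stocks diluted in PBS) for 24 h. Nitrite in medium measured with Griess reagent at 550 nm against NaNO2 standard curve; LPS-only set as 100%; triplicates; IC50 reported.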
Activity [1] [%],EC50 [3] [µM],SMILES,inhibition (RAW264.7 [2]),IC50 (RAW264.7 [4]) [µM]
99.7,47,O=C(/C=C/c1ccc(O)c(O)c1)OC[C@H]1O[C@@H](Oc2ccc(/C=C/C(=O)O[C@@H]3O[C@H](CO)[C@@H](O)[C@H](O)[C@H]3O)cc2)[C@H](O)[C@@H](O)[C@@H]1O,inactive,–
98.8,17,O=C(/C=C/c1ccc(O[C@@H]2O[C@H](COC(=O)/C=C/c3ccc(O)c(O)c3)[C@@H](O)[C@H](O)[C@H]2O)c(O)c1)OC[C@H]1O[C@@H](Oc2cc(/C=C/c3ccc(O)c(O)c3)oc(=O)c2)[C@H](O)[C@@H](O)[C@@H]1O,inactive,–
99.8,13.3,O=C(/C=C/c1ccc(O)c(O)c1)OC[C@H]1O[C@@H](Oc2ccc(/C=C/C(=O)O[C@@H]3O[C@H](CO)[C@@H](O)[C@H](O)[C@H]3O)cc2O)[C@H](O)[C@@H](O)[C@@H]1O,inactive,–
9.8,–,O=C(/C=C/c1ccc(O)c(O)c1)OC[C@H]1OC(O)[C@H](O)[C@@H](O)[C@@H]1O (some centres undefined),inactive,–
7.8,–,O=C(/C=C/c1ccc(O)cc1)OC[C@H]1O[C@@H](Oc2ccc(/C=C/C(=O)O[C@@H]3O[C@H](CO)[C@@H](O)[C@H](O)[C@H]3O)cc2O)[C@H](O)[C@@H](O)[C@@H]1O,inactive,–
91.2,175,O=C(O)/C=C/c1ccc(O[C@@H]2O[C@H](CO)[C@@H](O)[C@H](O)[C@H]2O)c(O)c1,inactive,–
32.2,–,O=C(/C=C/c1ccc(O)cc1)OC[C@H]1O[C@@H](Oc2cc(/C=C/C(=O)O[C@@H]3O[C@H](CO)[C@@H](O)[C@H](O)[C@H]3O)ccc2O)[C@H](O)[C@@H](O)[C@@H]1O,inactive,–
99,13,O=C(/C=C/c1ccc(O)c(O)c1)OC[C@H]1O[C@@H](Oc2cc(/C=C/c3ccc(O)c(O)c3)oc(=O)c2)[C@H](O)[C@@H](O)[C@@H]1O,–,14.9
74.8,87,COc1cc(/C=C/C(=O)OC[C@H]2O[C@@H](Oc3ccc(/C=C/C(=O)O[C@@H]4O[C@H](CO)[C@@H](O)[C@H](O)[C@H]4O)cc3O)[C@H](O)[C@@H](O)[C@@H]2O)ccc1O,inactive,–
5,–,O=C(/C=C/c1ccc(O)cc1)OC[C@H]1OC(O)[C@H](O)[C@@H](O)[C@@H]1O (some centres undefined),inactive,–
–,27.8,Cc1c(C)c2c(c(C)c1O)CCC(C)(CCCC(C)CCCC(C)CCCC(C)C)O2 (racemic) [alpha-TOCHOPHEROL],–,–
–,–,O=c1c(O)c(-c2ccc(O)c(O)c2)oc2cc(O)cc(O)c12 [QUERCETIN],–,1.8
99.4,39.9,O=C(/C=C/c1ccc(O)c(O)c1)OC[C@H]1O[C@@H](Oc2cc(/C=C/C(=O)O[C@@H]3O[C@H](CO)[C@@H](O)[C@H](O)[C@H]3O)ccc2O)[C@H](O)[C@@H](O)[C@@H]1O,inactive,–
99.3,29.1,O=C(/C=C/c1ccc(O)c(O)c1)O[C@@H]1O[C@H](CO)[C@@H](O)[C@H](O)[C@H]1O,inactive,–

# From ChEMBL document CHEMBL3588809, “Antioxidant and Anti-Inflammatory Phenolic Glycosides from Clematis tashiroi” (J Nat Prod, 2015)
